The text below walks through data of ChEMBL document CHEMBL1123139, “Antiandrogenic activity of a series of des-A-steroid derivatives” (1985).

The structures appear in SMILES notation. Several values for one entry are separate records, joined by “and”; a condition that tells them apart may be missing. Identical values can stand only once.

Assay [1] relates to Cricetinae gen. sp. The assay can be described thus: Local activity of untreated flank organ in hamster; Expressed as weight (mg). The assay is classed as functional. The procedure, abridged: (§1)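 Male hamsters (100–110 g), castrated 7 days earlier, in groups of four. […] Test compound in 20 μL ethanol was applied daily to the right flank organ, and the contralateral organ received ethanol only. Animals were killed 24 h after the last treatment, and flank organs and prostate were weighed. Results are mean ± SEM.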

Assay [2] deals with Cricetinae gen. sp. The assay can be described thus: (§2) Local subcutaneous administration (1 mg); Expressed as weight (mg). In kind it is functional. The procedure, abridged:
as §1

Assay [3] deals with Cricetinae gen. sp. The description is as §2. The assay is classed as functional. The procedure, abridged: as §1
This is another data set of the same source.

Assay [4] relates to Cricetinae gen. sp. The assay can be described thus: (§3) Local subcutaneous administration (125 ug); Expressed as weight (mg). The assay is classed as functional. The procedure, abridged:
as §1

Assay [5] has as its system Cricetinae gen. sp. The assay is described as §3. The assay is classed as functional. The procedure, abridged:
as §1
This is another data set of the same source.

The test system of assay [6] is Rattus norvegicus. The assay can be described thus: In vivo percent increase in rat prostate weight on subcutaneous administration of testosterone propionate along with compound at dose 5 mg/day; Expressed as percent inhibition of weight increase, mg. The assay is classed as functional, Prostate gland. The procedure, abridged: (§4)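 Immature male rats (70 g), castrated 24 h earlier, in groups of five. […] Controls received vehicle only (sesame oil with 5% benzyl alcohol). Rats were killed 24 h after the last dose, and prostate and seminal vesicles were excised and weighed.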

For assay [7], the system named is Rattus norvegicus. The assay can be described thus: In Vivo inhibition against increase in immature castrated rat seminal vesicles weight on subcutaneous administration of testosterone propionate at dose 5 mg/kg. The assay is classed as functional.
Assay [8] concerns Rattus norvegicus. Briefly: In vivo percent increase rat seminal vesicles weight on subcutaneous administration of testosterone propionate along with compound at dose 5 mg/day; Expressed as percent inhibition of weight increase, mg. The assay is classed as functional. The procedure, abridged:
as §4

Assay [9] relates to Rattus norvegicus. Briefly: In vivo percent increase in rat prostate weight on subcutaneous administration of testosterone propionate along with compound at dose 1 mg/day; Expressed as percent inhibition of weight increase, mg. The assay is classed as functional, Prostate gland.
Assay [10] has as its system Rattus norvegicus. The assay can be described thus: In vivo percent increase in rat seminal vesicles weight on subcutaneous administration of testosterone propionate along with compound at dose 1 mg/day; Expressed as percent inhibition of weight increase, mg. In kind it is functional.
For assay [11], the system named is Cricetinae gen. sp. The assay can be described thus: (§5) Local subcutaneous administration (200 ug); Expressed as weight (mg). In kind it is functional. The procedure, abridged: as §1
The test system of assay [12] is Cricetinae gen. sp. The assay can be described thus: (§6) Tocal subcutaneous administration (1 mg); Expressed as weight (mg). The assay is classed as functional. The procedure, abridged:
as §1

Assay [13] concerns Cricetinae gen. sp. The assay can be described thus: (§7) Tocal subcutaneous administration (200 ug); Expressed as weight (mg). The assay is classed as functional. The procedure, abridged:
as §1

Assay [14] relates to Cricetinae gen. sp. The assay can be described thus: (§8) Tocal subcutaneous administration (40 ug); Expressed as weight (mg). The assay is classed as functional. The procedure, abridged: as §1
Assay [15] concerns Cricetinae gen. sp. The assay is described as §6. In kind it is functional. The procedure, abridged:
as §1
This is another data set of the same source.

Assay [16] has as its system Cricetinae gen. sp. Described as §5. In kind it is functional. The procedure, abridged:
as §1
This is another data set of the same source.

Assay [17] has as its system Cricetinae gen. sp. Described as §8. In kind it is functional. The procedure, abridged:
as §1
This is another data set of the same source.

Assay [18] relates to Cricetinae gen. sp. Briefly: Tocal activity of untreated flank organ in hamster; Expressed as weight (mg). In kind it is functional. The procedure, abridged:
as §1

In assay [19] the test system is Cricetinae gen. sp. The description is as §7. In kind it is functional. The procedure, abridged:
as §1
The source holds these as a separate data set.

As to `CC1=C2CCC3(C)C(O)CCC3C2CCC1=O.CCC(=O)O[C@H]1CC[C@H]2[C@@H]3CCC4=CC(=O)CC[C@]4(C)[C@H]3CC[C@]12C`, the Weight in the assay on Cricetinae gen. sp. [1] was found to be 37.3 mg; in the assay with Cricetinae gen. sp. [2], 144 mg; in the assay with Cricetinae gen. sp. [3], 36.8 mg.
As to `CCC(=O)O[C@H]1CC[C@H]2[C@@H]3CCC4=CC(=O)CC[C@]4(C)[C@H]3CC[C@]12C` [TESTOSTERONE PROPIONATE], the Weight was 37.6 mg and 49.4 mg with Cricetinae gen. sp. [1]; 165 mg and 171 mg with Cricetinae gen. sp. [4]; 37.6 mg and 48.5 mg in the assay on Cricetinae gen. sp. [5].
A word on the Inhibition: it is the drop in the measured response relative to a control, in per cent. Turning to `CC1(C)C(=O)CCC2C1CCC1(C)C(O)CCC21` (stereo unspecified), the Inhibition in the assay with Rattus norvegicus [6] is 49%. Also, in the assay on Rattus norvegicus [7], the “Inhibition of increase in weight” value amounted to 63%.
Regarding `CCC(=O)O[C@H]1CC[C@H]2[C@@H]3CCC4=CC(=O)CC[C@]4(C)[C@H]3CC[C@]12C.CCC12CCC3=C(C)C(=O)CCC3C1CCC2O`, the Weight in the assay on Cricetinae gen. sp. [1] turned out to be 35.2 mg; with Cricetinae gen. sp. [2] it was 137 mg; in the assay with Cricetinae gen. sp. [3] it was 31.9 mg.
On to `CCC1=C2CCC3(C)C(OC(C)=O)CCC3C2CCC1=O` (stereo unspecified), for which the Inhibition in the assay on Rattus norvegicus [6] and with Rattus norvegicus [8] was 50% throughout.
Regarding `CCC12CCC3=C(C)C(=O)CCC3C1CCC2O` (stereo unspecified), the Inhibition in the assay with Rattus norvegicus [6] worked out at 10%. Moreover, the “Inhibition of increase in weight” value with Rattus norvegicus [7] was determined as 50%.
Turning to `CC1(C)C(=O)CCC2C1CCC1(C)C(O)CCC21.CCC(=O)O[C@H]1CC[C@H]2[C@@H]3CCC4=CC(=O)CC[C@]4(C)[C@H]3CC[C@]12C`, the Weight in the assay with Cricetinae gen. sp. [1] is 36.7 mg; in the assay on Cricetinae gen. sp. [2] it was 135 mg; in the assay with Cricetinae gen. sp. [3], 28.4 mg.
For the compound `CCC1=C2CCC3(C)C(O)CCC3C2CCC1=O` (stereo in doubt; 5c), the Inhibition in the assay with Rattus norvegicus [6] was 59%. In the assay on Rattus norvegicus [7], the “Inhibition of increase in weight” value is listed as 73%.
For the compound `CCC(=O)O[C@H]1CC[C@H]2[C@@H]3CCC4=CC(=O)CC[C@]4(C)[C@H]3CC[C@]12C.CCC1=C2CCC3(C)C(O)CCC3C2CCC1=O`, the results for the Weight with Cricetinae gen. sp. [1], with Cricetinae gen. sp. [2] and in the assay with Cricetinae gen. sp. [3] were 34.8 mg, 134 mg and 27.8 mg, respectively.
As to `CC1=C2CCC3(C)C(O)CCC3C2CCC1=O` (stereo unspecified), in the assay on Rattus norvegicus [6], the Inhibition came out at 27%. Besides, the “Inhibition of increase in weight” value in the assay on Rattus norvegicus [7] amounted to 54%.
Consider `CC(=O)O[C@]1(C(C)=O)CC[C@H]2[C@@H]3C=C(Cl)C4=CC(=O)[C@@H]5C[C@@H]5[C@]4(C)[C@H]3CC[C@@]21C` [CYPROTERONE ACETATE], for which the Inhibition in the assay on Rattus norvegicus [9] came out at 90%; in the assay on Rattus norvegicus [10], 73%.
Take `CCC(=O)O[C@H]1CC[C@H]2[C@@H]3CCC4=CC(=O)CC[C@]4(C)[C@H]3CC[C@]12C.CCC1=C2CCC3(C)C(OC(C)=O)CCC3C2CCC1=O`: the Weight in the assay with Cricetinae gen. sp. [11] is 22.8 mg; with Cricetinae gen. sp. [1] it was 31.7 mg and 33 mg; with Cricetinae gen. sp. [12], 111 mg; in the assay with Cricetinae gen. sp. [13] it was 108 mg; in the assay with Cricetinae gen. sp. [14], 125 mg; with Cricetinae gen. sp. [15], 24.8 mg. Moreover, the Weight in the assay on Cricetinae gen. sp. [2] is 143 mg; with Cricetinae gen. sp. [16], 145 mg; with Cricetinae gen. sp. [3], 16.8 mg; in the assay on Cricetinae gen. sp. [17], 38.9 mg; in the assay with Cricetinae gen. sp. [18], 46.2 mg and 42.9 mg and 46.8 mg; with Cricetinae gen. sp. [19], 31.1 mg.
In the case of `CC1=C2C=CC3(C)C(O)CCC3C2CCC1=O` (stereo unspecified), the Inhibition with Rattus norvegicus [6] turned out to be 25%. For the same compound, the “Inhibition of increase in weight” value with Rattus norvegicus [7] is reported as 45%.
